The record followed here is ChEMBL document CHEMBL1155224, “Discovery of new inhibitors of resistant Streptococcus pneumoniae penicillin binding protein (PBP) 2x by structure-based virtual screening” (J Med Chem, 2009).

Residue numbers refer to the chain shown, from its start. The source made the active and inactive calls. No cut-off for these calls is given here.

Experiment [1] has as its target T1, Penicillin-binding protein 2X (Streptococcus pneumoniae R6) (UniProt P59676).
T1 sequence (whole entry): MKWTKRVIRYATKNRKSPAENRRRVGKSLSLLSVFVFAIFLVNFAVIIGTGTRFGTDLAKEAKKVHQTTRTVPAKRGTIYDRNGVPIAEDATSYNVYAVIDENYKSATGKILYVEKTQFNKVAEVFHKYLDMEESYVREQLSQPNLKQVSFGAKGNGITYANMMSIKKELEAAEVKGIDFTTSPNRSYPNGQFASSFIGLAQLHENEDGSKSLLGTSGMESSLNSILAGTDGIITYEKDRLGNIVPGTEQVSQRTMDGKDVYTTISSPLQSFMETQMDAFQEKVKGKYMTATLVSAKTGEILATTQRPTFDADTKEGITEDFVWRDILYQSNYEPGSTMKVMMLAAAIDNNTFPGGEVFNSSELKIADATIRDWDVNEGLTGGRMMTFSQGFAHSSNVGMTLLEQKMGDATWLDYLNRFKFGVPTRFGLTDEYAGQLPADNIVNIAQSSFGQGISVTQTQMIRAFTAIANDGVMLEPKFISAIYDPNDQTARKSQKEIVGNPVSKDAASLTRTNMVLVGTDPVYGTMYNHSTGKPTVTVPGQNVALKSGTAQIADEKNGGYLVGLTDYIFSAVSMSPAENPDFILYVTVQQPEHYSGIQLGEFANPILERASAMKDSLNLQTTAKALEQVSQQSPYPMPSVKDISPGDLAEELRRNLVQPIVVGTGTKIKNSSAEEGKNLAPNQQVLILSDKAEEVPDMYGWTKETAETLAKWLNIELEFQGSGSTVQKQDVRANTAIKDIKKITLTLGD
Description: Inhibition of penicillin-sensitive Streptococcus pneumoniae R6 PBP2X preincubated for 1 hr before addition of substrate (R)-[2-(benzoylamino)propionylsulfanyl]acetic acid. Summed up: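 Compounds taken from 100 mM DMF stocks (1% DMF final) and preincubated with 0.09 μM R6-PBP2x in 10 mM sodium phosphate pH 7.0 with 0.01 mg/mL BSA, 60 min, 25 °C. Spontaneous hydrolysis without enzyme measured. Triplicates. IC50 fitted from residual activity versus decreasing inhibitor concentration, with 0.01% Triton X-100.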

For experiment [2], the target named is T2, Penicillin-binding protein 2x (Streptococcus pneumoniae serotype 4 (strain ATCC BAA-334 / TIGR4)) (UniProt P14677).
T2 sequence (whole entry): T1 sequence (whole entry) with M385T
Description: Inhibition of penicillin-resistant Streptococcus pneumoniae 5204 PBP2X preincubated for 4 hrs before addition of substrate (R)-[2-(benzoylamino)propionylsulfanyl]acetic acid. Put shortly: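 0.6 μM 5204-PBP2x preincubated 4 h at 25 °C with inhibitor in 10 mM sodium phosphate pH 7.0, 70 mM D-alanine, 0.01 mg/mL BSA, 1% DMF, 0.01% Triton X-100. Assays were run in triplicate, and IC50 was fitted from residual activity versus decreasing inhibitor concentrations.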

As for `CCn1c2ccccc2c2cc(/C=C3\S/C(=N\c4ccccc4)N(C(C(=O)O)C(C)C)C3=O)ccc21` (stereo not drawn), the result in experiment [1] and in experiment [2] was inactive.
For the compound `CCn1c2ccccc2c2cc(/C=C3\S/C(=N\c4ccccc4)N(C(C(=O)O)c4ccccc4)C3=O)ccc21` (stereo not drawn), the outcome in experiment [1] and in experiment [2] was inactive.
Turning to `CO[C@H]1CCC[C@H]2C1=C(C(=O)O)N1C(=O)[C@H]([C@@H](C)O)[C@@H]21`, the outcome in experiment [1] and in experiment [2] was Active.
For `C[C@@H](O)[C@H]1C(=O)N2C(C(=O)[O-])=C(SC3Cn4cnc[n+]4C3)[C@H](C)[C@H]12` (stereo partly drawn), the result in experiment [1] and in experiment [2] was Active.
`C[C@H]1COc2c(N3CCN(C)CC3)c(F)cc3c(=O)c(C(=O)O)cn1c23`: the outcome in experiment [1] and in experiment [2] was Active.
`C[C@@H](O)[C@H]1C(=O)N2C(C(=O)O)=C(S[C@@H]3CN[C@H](C(=O)N(C)C)C3)[C@H](C)[C@H]12`: the result in experiment [1] and in experiment [2] was Active.
With `CO/N=C(\C(=O)N[C@@H]1C(=O)N2C(C(=O)O)=C(COC(N)=O)CS[C@H]12)c1ccco1`, the outcome in experiment [1] and in experiment [2] was Active.
Consider `CCO/N=C(\C(=O)N[C@@H]1C(=O)N2C(C(=O)[O-])=C(C[n+]3cccc4c3ncn4CCCNC)CS[C@H]12)c1nsc(N)n1`, for which the outcome in experiment [1] and in experiment [2] was Active.
`CO/N=C(\C(=O)N[C@@H]1C(=O)N2C(C(=O)O)=C(CSc3nc(=O)c(O)nn3C)CS[C@H]12)c1csc(N)n1`: the result in experiment [1] and in experiment [2] was Active.
With `COc1c(N2CCNC(C)C2)c(F)cc2c(=O)c(C(=O)O)cn(C3CC3)c12` (stereo not drawn), the outcome in experiment [1] and in experiment [2] was Active.
Turning to `CC/C=C(\C(=O)N[C@@H]1C(=O)N2C(C(=O)O)=C(COC(N)=O)CS[C@H]12)c1csc(N)n1`, the result in experiment [1] and in experiment [2] was Active.
For the compound `O=C(O)c1cc(-c2ccc(/C=C3\S/C(=N\c4ccccc4)N(c4ccccc4)C3=O)o2)ccc1Cl`, the outcome in experiment [1] and in experiment [2] was inactive.
With `C[C@@H](O)[C@H]1C(=O)N2C(C(=O)O)=C(SCCNC=N)C[C@H]12`, the result in experiment [1] and in experiment [2] was Active.
In the case of `CC=CC1=C(C(=O)O)N2C(=O)[C@@H](NC(=O)[C@H](N)c3ccc(O)cc3)[C@H]2SC1`, the result in experiment [1] and in experiment [2] was Active.
With `CCC1C(=O)N2CC1CC(OC)=C2C(=O)O` (stereo not drawn), the outcome in experiment [1] and in experiment [2] was Active.
In the case of `CC(=O)OCC1=C(C(=O)O)N2C(=O)[C@@H](NC(=O)Cc3cccs3)[C@H]2SC1`, the outcome in experiment [1] and in experiment [2] was Active.
As to `NCCSCc1cnccc1SC1=C(C(=O)O)N2C(=O)[C@@H](NC(=O)/C(=N\O)c3nc(N)sc3Cl)[C@H]2SC1`, the outcome in experiment [1] and in experiment [2] was Active.
Regarding `CC(=O)C[n+]1ccc(SCC2=C(C(=O)[O-])N3C(=O)[C@@H](NC(=O)/C(=N/OC4CCCC4)c4csc(N)n4)[C@H]3SC2)cc1`, the result in experiment [1] and in experiment [2] was Active.
Take `CCn1c2ccccc2c2cc(/C=C3\S/C(=N\C(Cc4ccccc4)C(=O)O)N(c4ccccc4)C3=O)ccc21` (stereo not drawn): the result in experiment [1] and in experiment [2] was inactive.
As to `C[C@@H](NC(=O)c1ccccc1)C(=O)SCC(=O)O`, the result in experiment [1] and in experiment [2] was Active.
For the compound `CO/N=C(\C(=O)N[C@@H]1C(=O)N2C(C(=O)O)=C(COC(C)=O)CS[C@H]12)c1csc(N)n1`, the outcome in experiment [1] and in experiment [2] was Active.
Turning to `C=CC1=C(C(=O)O)N2C(=O)[C@@H](NC(=O)/C(=N\O)c3csc(N)n3)[C@H]2SC1`, the result in experiment [1] and in experiment [2] was Active.
As to `CCO/N=C(\C(=O)NC1C(=O)N2C(C(=O)[O-])=CC(/C=C/Sc3cc[n+](C)cc3)SC12)c1nsc(N)n1` (stereo not drawn), the result in experiment [1] and in experiment [2] was Active.
Consider `O=C(Cc1cccs1)N[C@@H]1C(=O)N2C(C(=O)O)=C(/C=C/c3ccc([N+](=O)[O-])cc3[N+](=O)[O-])CS[C@H]12`, for which the outcome in experiment [1] and in experiment [2] was Active.
As to `CC(NC(=O)C(C)NC(=O)CCCCCN)C(=O)O` (stereo not drawn), the result in experiment [1] and in experiment [2] was inactive.
For the compound `C[C@@H](O)[C@H]1C(=O)N2C(C(=O)O)=C([C@H]3CCCO3)S[C@H]12`, the result in experiment [1] and in experiment [2] was Active.
For the compound `C[C@H]1NCc2cc(-c3ccc4c(=O)c(C(=O)O)cn(C5CC5)c4c3OC(F)F)ccc21`, the result in experiment [1] and in experiment [2] was Active.
Take `CC1(C)S[C@@H]2[C@H](NC(=O)[C@H](N)c3ccccc3)C(=O)N2[C@H]1C(=O)O`: the outcome in experiment [1] and in experiment [2] was Active.
For `COCC1=C(C(=O)O)N2C(=O)[C@@H](NC(=O)/C(=N\OC)c3csc(N)n3)[C@H]2SC1`, the outcome in experiment [1] and in experiment [2] was Active.
Consider `CC(=O)NC1CON(C2(C(=O)O)CCC(=O)O2)C1=O` (stereo not drawn), for which the result in experiment [1] and in experiment [2] was Active.
On to `Cc1cc(SCC2=C(C(=O)[O-])N3C[C@@H](NC(=O)CSc4c(Cl)cc(/C=C/C(=O)NCC(=O)[O-])cc4Cl)[C@H]3SC2)cc(C)[n+]1CCC[N+]1(C)CCOCC1`, for which the result in experiment [1] and in experiment [2] was Active.
In the case of `N[C@@H](C(=O)N[C@@H]1C(=O)N2C(C(=O)O)=C(Cl)CS[C@H]12)c1ccccc1`, the outcome in experiment [1] and in experiment [2] was Active.
With `C[C@@H](O)[C@H]1C(=O)N2C(C(=O)O)=C(SC3CN(C4=NCCS4)C3)[C@H](C)[C@H]12`, the result in experiment [1] and in experiment [2] was Active.
For the compound `CC1(C)S[C@@H]2[C@H](NC(=O)[C@H](N)c3ccc(O)cc3)C(=O)N2[C@H]1C(=O)O`, the result in experiment [1] and in experiment [2] was Active.
Regarding `Nc1cc(SCSC2=C(C(=O)O)N3C(=O)[C@@H](NC(=O)/C(=N/O)c4nc(N)sc4Cl)[C@H]3SC2)nc(N)n1`, the result in experiment [1] and in experiment [2] was Active.
Take `O=C(COc1ccccc1)N[C@H]1CON([C@@]2(C(=O)O)CCC(=O)O2)C1=O`: the result in experiment [1] and in experiment [2] was Active.
Turning to `CO/N=C(\C(=O)N[C@@H]1C(=O)N2C(C(=O)OCOC(=O)C(C)(C)C)=C(/C=C\c3scnc3C)CS[C@H]12)c1csc(N)n1`, the result in experiment [1] and in experiment [2] was Active.
For the compound `N[C@@H](C(=O)N[C@@H]1C(=O)N2C(C(=O)O)=C(Cl)CC[C@H]12)c1ccccc1`, the outcome in experiment [1] and in experiment [2] was Active.
Turning to `CC(=N)N1CC[C@H](SC2=C(C(=O)O)N3C(=O)[C@H]([C@@H](C)O)[C@H]3C2)C1`, the result in experiment [1] and in experiment [2] was Active.
